Laboratory results: ChEMBL document CHEMBL1131146, “4-Alkynylphenyl imidazolylpropyl ethers as selective histamine H3-receptor antagonists with high oral central nervous system activity” (J Med Chem, 1998)

What was measured:
Histamine H3 receptor = Histamine H3 receptor (Rattus norvegicus, UniProt Q9QYN8); experiment: (§1) In vitro antagonist potency at Histamine H3 receptor measured as K+-evoked [3H]histamine release from synaptosomes of rat cerebral cortex.; assay type: functional, subcellular, Brain
Sequence of Histamine H3 receptor (Q9QYN8 whole entry): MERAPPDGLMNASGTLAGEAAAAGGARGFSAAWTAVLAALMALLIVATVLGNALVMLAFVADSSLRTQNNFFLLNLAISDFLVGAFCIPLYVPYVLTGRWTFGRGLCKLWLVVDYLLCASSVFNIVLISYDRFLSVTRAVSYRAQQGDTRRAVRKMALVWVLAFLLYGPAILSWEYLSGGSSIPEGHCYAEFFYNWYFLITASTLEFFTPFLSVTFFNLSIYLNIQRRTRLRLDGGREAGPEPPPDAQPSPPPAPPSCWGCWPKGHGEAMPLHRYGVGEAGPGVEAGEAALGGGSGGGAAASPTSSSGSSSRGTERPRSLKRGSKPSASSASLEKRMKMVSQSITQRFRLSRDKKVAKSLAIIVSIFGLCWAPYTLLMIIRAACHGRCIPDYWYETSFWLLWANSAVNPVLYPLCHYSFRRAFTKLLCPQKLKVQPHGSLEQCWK
In short: (§2)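 Rat cerebral cortex synaptosomes; [³H]histamine release evoked by K⁺ depolarization; antagonist activity measured at least in triplicate, per Garbarg et al.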

[1] = target: Histamine H3 receptor (Rattus norvegicus) (UniProt Q9QYN8); experiment: as §1; assay type: functional, subcellular; conditions: Brain; in short: as §2
Sequence of Histamine H3 receptor (Rattus norvegicus) (Q9QYN8 whole entry): as above

[2] = target: Histamine H3 receptor (Mus musculus) (UniProt P58406); experiment: In vivo antagonist activity at Histamine H3 receptor was screened by measuring the effect on brain histamine turnover after oral application to mice.; assay type: functional, organism-based
Sequence of Histamine H3 receptor (Mus musculus) (P58406 whole entry): as the sequence (Q9QYN8 whole entry) above, with T15A, A286T, A290G, R387H, I389V counted along it
In short: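 Swiss mice dosed orally; in vivo H3 antagonist activity tested at least in triplicate, per Garbarg et al.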

[3] = target: Histamine H2 receptor (Cavia porcellus) (UniProt P47747); experiment: Compound was tested in vitro for its Histamine H2 receptor activity on guinea pig atrium.; assay type: functional, tissue-based; conditions: Cardiac atrium
Sequence of Histamine H2 receptor (Cavia porcellus) (P47747 whole entry): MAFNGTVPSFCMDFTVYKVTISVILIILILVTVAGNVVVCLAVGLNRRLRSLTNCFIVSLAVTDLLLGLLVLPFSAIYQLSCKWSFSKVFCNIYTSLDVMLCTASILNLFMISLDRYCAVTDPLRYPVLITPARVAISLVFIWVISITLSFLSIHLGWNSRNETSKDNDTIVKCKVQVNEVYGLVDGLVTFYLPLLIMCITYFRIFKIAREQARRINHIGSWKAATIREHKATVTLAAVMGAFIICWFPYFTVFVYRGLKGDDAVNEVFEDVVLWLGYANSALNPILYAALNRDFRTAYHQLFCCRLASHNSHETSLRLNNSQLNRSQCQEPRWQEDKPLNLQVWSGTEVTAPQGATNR

[4] = target: Histamine H1 receptor (Cavia porcellus) (UniProt P31389); experiment: Compound was tested in vitro for its Histamine H1 receptor activity on guinea pig ileum; assay type: functional, tissue-based
Sequence of Histamine H1 receptor (Cavia porcellus) (P31389 whole entry): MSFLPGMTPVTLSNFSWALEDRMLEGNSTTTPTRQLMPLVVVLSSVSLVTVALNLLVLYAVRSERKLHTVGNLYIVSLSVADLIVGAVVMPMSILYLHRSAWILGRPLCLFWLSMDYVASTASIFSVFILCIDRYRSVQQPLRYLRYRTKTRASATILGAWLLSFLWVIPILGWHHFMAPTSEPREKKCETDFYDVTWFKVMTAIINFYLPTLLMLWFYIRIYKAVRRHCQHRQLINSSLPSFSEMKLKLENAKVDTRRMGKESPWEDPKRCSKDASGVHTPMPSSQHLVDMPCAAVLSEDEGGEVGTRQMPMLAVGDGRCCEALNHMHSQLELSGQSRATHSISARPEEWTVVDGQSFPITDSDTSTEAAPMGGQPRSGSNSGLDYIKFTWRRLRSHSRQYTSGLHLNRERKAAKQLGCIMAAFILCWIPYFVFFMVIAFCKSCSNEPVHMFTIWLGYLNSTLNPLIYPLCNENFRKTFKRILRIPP

[5] = target: Histamine H1 receptor (Cavia porcellus) (UniProt P31389); experiment: Compound was tested in vitro for its Histamine H1 receptor activity on guinea pig ileum.; assay type: functional, tissue-based

Ki (Histamine H3 receptor) [nM] | -Log K [1] | ED50 [2] [mg/kg] | -Log K [3] | -Log K [5] | SMILES | -Log K [4]
123 | – | – | – | – | CC(C)(C)C#Cc1ccc(OCCCc2cnc[nH]2)cc1 | –
2.3 | – | – | – | – | C#Cc1ccc(OCCCc2cnc[nH]2)cc1 | –
140 | – | – | – | – | CCCC#Cc1ccc(OCCCc2cnc[nH]2)cc1 | –
– | 6.9 | 2.2 | < 4.7 | < 5.9 | CCCC#Cc1ccc(OCCCc2c[nH]cn2)cc1 | –
7.5 | 8.1 | 1.3 | < 4.7 | < 5 | CC#Cc1ccc(OCCCc2c[nH]cn2)cc1 | –

Continued, compound first:

SMILES | Ki (Histamine H3 receptor) [nM] | -Log K [1] | ED50 [2] [mg/kg] | -Log K [3] | -Log K [5] | -Log K [4]
C#Cc1ccc(OCCCc2c[nH]cn2)cc1 | – | 8.6 | 0.12 | < 4.8 | – | < 5.5
CC(C)(C)C#Cc1ccc(OCCCc2c[nH]cn2)cc1 | – | 6.9 | 2.2 | < 4.6 | < 5.6 | –
C[Si](C)(C)C#Cc1ccc(OCCCc2c[nH]cn2)cc1 | 36 | 7.4 | 1.1 | < 4.6 | – | < 5
